Data set [1] in a line: Selectivity index, ratio of CC50 for human […] cells to EC50 for HIV1 3B infected in human C8166 cells. Type of data set: toxicity, cell-based. The note with it: read-out: Ratio CC50/IC50. A digest of the protocol: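 SI was calculated as CC50/EC50. CC50 came from the 72 h MTT assay on uninfected C8166 cells. EC50 came from the 3-day syncytium-count assay in C8166 cells infected with HIV-1 IIIB at MOI 0.02. Both values are means of three experiments.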

Data set [2] has as its system Human immunodeficiency virus 1. The data set is described as follows: Antiviral activity against HIV1 3B infected in human PBMC assessed as protection against virus-induced cytopathogenicity after 3 days. It is filed as functional, organism-based. As to conditions: Human immunodeficiency virus 1, 3B, 72 h. In general terms: Damage to the host cells serves as the signal in cytopathic effect assays.

Data set [3] concerns Human immunodeficiency virus 1. Description: Antiviral activity against HIV1 3B infected in human A17 cells assessed as protection against virus-induced cytopathogenicity after 3 days. Type of data set: functional, organism-based. As to conditions: Human immunodeficiency virus 1, 3B, A17, 72 h.

Structures are written as SMILES.

`CC(C)c1c(CC2CCCCC2)nc(SCC(=O)c2ccccc2O)[nH]c1=O`: in data set [1], the selectivity ratio came out at 117000.
For the molecule `COc1ccc(C(=O)CSc2nc(CC3CCCCC3)c(C(C)C)c(=O)[nH]2)cc1`, in data set [1], the selectivity ratio came out at 1.39e+06.
What is called EC50 is the concentration needed to bring the measured effect to its halfway point. With `CC(C)c1c(CC2CCCCC2)nc(SCC(=O)c2ccccc2)[nH]c1=O`, in data set [1], the selectivity ratio came to 3.62e+06. Moreover, the concentration for a half-maximal effect (EC50) in data set [2] is 31 nM; in data set [3] it was 46 nM.
Regarding `CC(C)CSc1nc(CC2CCCCC2)c(C(C)C)c(=O)[nH]1`, in data set [1], the selectivity ratio was 1710.
Take `CC(C)c1c(CC2CCCCC2)nc(SCc2ccccc2)[nH]c1=O`: the selectivity ratio in data set [1] amounted to 2.54e+06.
Take `CCc1c(CC2CCCCC2)nc(SCC(=O)c2ccc(OC)cc2)[nH]c1=O`: the selectivity ratio in data set [1] amounted to 516000.
In the case of `CCc1c(CC2CCCCC2)nc(SCC(=O)c2ccccc2)[nH]c1=O`, the selectivity ratio in data set [1] was determined as 6.32e+06.
The same measure, in the same setting: under `CCc1c(CC2CCCCC2)nc(SCc2ccccc2)[nH]c1=O` stands 776; under `CCc1c(CC2CCCCC2)nc(SCC(C)C)[nH]c1=O`, 691.
In the case of `COc1ccc(C(=O)CSc2nc(CC3CCCCC3)c(C)c(=O)[nH]2)cc1`, the selectivity ratio in data set [1] is 396.
Still for that read-out and setting: in the case of `Cc1c(CC2CCCCC2)nc(SCC(=O)c2ccccc2)[nH]c1=O` it was 2150.
Same read-out and setting: in the case of `Cc1c(CC2CCCCC2)nc(SCc2ccccc2)[nH]c1=O` it was 48; in that of `Cc1c(CC2CCCCC2)nc(SCC(C)C)[nH]c1=O`, 34; in that of `CCc1c(Cc2ccccc2)nc(SCC(=O)c2ccccc2)[nH]c1=O`, more than 6850.
In the case of `CCc1c(Cc2ccccc2)nc(SCC(=O)c2ccc(OC)cc2)[nH]c1=O`, in data set [1], the selectivity ratio was more than 10500.
Take `CC(C)c1c(Cc2ccccc2)nc(SCC(=O)c2ccccc2)[nH]c1=O`: in data set [1], the selectivity ratio is more than 37700.
Still for that read-out and setting: under `COc1ccc(C(=O)CSc2nc(Cc3ccccc3)c(C(C)C)c(=O)[nH]2)cc1` stands more than 3390; under `Cc1ccnc2c1NC(=O)c1cccnc1N2C1CC1` [NEVIRAPINE], more than 15200.
In the case of `Cc1cn([C@H]2C[C@H](N=[N+]=[N-])[C@@H](CO)O2)c(=O)[nH]c1=O` [ZIDOVUDINE], in data set [1], the selectivity ratio worked out at 444000.

For the origin of these results see ChEMBL document CHEMBL1641481, “Synthesis and biological evaluation of novel dihydro-aryl/alkylsulfanyl-cyclohexylmethyl-oxopyrimidines (S-DACOs) as high active anti-HIV agents” (Bioorg Med Chem Lett, 2011).
